# Assay outcomes from PubChem BioAssay.
# TRPC4 agonist – TRPC4 (mouse) channel activation; Q9QUQ5; HEK293 TRPC4beta/mu-opioid, Fluo4 calcium fluorescence; stronger effect = higher value; B-score at 10 µM; 0.49% of 310,000 active; AID 2237;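 active means B-score above 5 SD of library B-scores, and initial fluorescence ratio not above library mean plus 5 SD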;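 further: positive B-score marks a calcium rise read as TRPC4 activation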
#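 Assay system – TRPC4beta and mu-opioid receptor HEK293 stable cells · Measured by – Fluo4 fluorescence, kinetic · Schedule – dye loading 45 min room temperature, 110 s kinetic read · Read-out – B-scored integrated calcium fluorescence ratio · Controls – buffer and maximal DAMGO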
# TRPC6 inh – inhibitors of mouse TRPC6 channel; B-score at 10 µM; HEK293-TRPC6, membrane potential dye, ACh-evoked depolarization; stronger effect = lower value; 1.1% of 310,000 active; Q61143; AID 2553;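 active means B-score under library mean minus 3 SD, initial fluorescence not abnormally high, positive integrated signal ratio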;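 further: B-score derived from integrated fluorescence ratio over the kinetic read; more negative B-score means stronger inhibition of depolarization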
# TRPC4 inh – blocks the mouse TRPC4 cation channel; 0.39% of 300,000 active; HEK293 TRPC4beta/mu-opioid, DAMGO-evoked Fluo4 calcium flux; stronger effect = lower value; Q9QUQ5; B-score at 10 µM;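 active means B-score over 3 SD under the library average, no early fluorescence shift, positive overall ratio signal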
#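 material = TRPC4beta/mu-opioid receptor HEK293 cell line | probe or stimulus = sequential submaximal and maximal DAMGO stimulation | compound dosing = one concentration per compound | measured by = Fluo4 Ca2+ flux fluorescence | evaluation = integrated fluorescence ratio relative to baseline, converted to per-well B score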
# TRPC4 PAM – allosteric potentiators of mouse TRPC4 channel; B-score at 10 µM; 0.42% of 310,000 active; AID 2227; HEK293 TRPC4beta/mu-opioid, DAMGO EC20, Fluo-4 Ca2+ flux; stronger effect = higher value;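 active means B-score of calcium response area above 5 SD of library B-scores, with initial fluorescence ratio within 5 SD of library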;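 further: B-score of integrated fluorescence ratio over time as area under calcium response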
# TRPC6 act – activates the mouse TRPC6 cation channel. B-score at 10 µM. 0.13% of 310,000 active. HEK293-TRPC6 membrane potential dye fluorescence; stronger effect = higher value;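 active means B-score of the integrated fluorescence ratio above library mean plus 3 SD, and starting fluorescence ratio within library mean plus 5 SD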;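 further: higher score means more depolarization so channel activation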
# Starred values were filed as active, the others as inactive; i = inactive. In the library only some 2.3% were active in any assay of this set; here they are far more common.
SMILES,TRPC4 agonist,TRPC6 inh,TRPC4 inh,TRPC4 PAM,TRPC6 act
O=[N+]([O-])c1ccccc1CN1CCN(S(=O)(=O)c2ccccc2)CC1,i,i,i,17*,i
COc1ccc(C(CNC(=O)CCOc2ccccc2)N(C)C)cc1 (stereo not given),154*,i,i,i,i
OC(C#CCN1CCOCC1)c1cccs1 (stereo not given),77*,i,i,i,i
COc1ccc(CN2CCC(n3nccc3NC(=O)CCOc3ccccc3)CC2)cc1C,i,i,i,i,i
CN(C)S(=O)(=O)c1cccc(COC(=O)c2ccc3c(c2)OCO3)c1,i,i,i,i,i
COc1ccc(-c2nc3ccccc3[nH]2)cc1,i,i,i,i,i
CCOC(=O)C1(CCOc2ccccc2)CCN(Cc2cccc(OC)c2OC)CC1,74*,i,i,i,i
COCC(C)NC(C(=O)Nc1ccc(Cl)c([N+](=O)[O-])c1)c1ccccc1 (stereo not given),i,i,-7*,i,i
O=C(CSc1nnc(NC(=O)C2CC2)s1)Nc1ccccc1C(F)(F)F,i,i,i,i,i
CCc1ccc(C(=O)NNC(=O)CCN2CCN(Cc3ccccc3)CC2)cc1,i,i,i,12*,i
CC1(C)CC(=O)C(C(C2=C(O)CC(C)(C)CC2=O)c2ccc(Cl)c([N+](=O)[O-])c2)C(=O)C1 (stereo not given),46*,i,i,i,i
O=C(NC1CCOC1)c1ccc(OC2CCN(CCc3ccccc3)CC2)cc1 (stereo not given),i,i,i,i,i
CCCc1c(O)nc(SCCN(CCC)CCC)[nH]c1=O,49*,i,i,19*,i
Cc1ccc(C)c(OCCCN2CCCC2)c1,i,i,i,11*,i
Nc1c(-c2ccccc2)cnn1-c1ccccc1,i,i,i,i,i
CN(C)S(=O)(=O)c1cccc(C(=O)NCC(=O)NC2CCN(Cc3ccccc3)CC2)c1,i,i,i,i,i
C=CS(=O)(=O)c1sc(Cl)c(N2CCOCC2)c1[N+](=O)[O-],i,i,-6*,i,i
Cc1ccc(OCc2ccc(C(=O)N3CCCC3)o2)cc1C,i,i,i,i,i
O=c1c2cc(Cl)ccc2nc(-c2ccccc2)n1O,i,i,i,i,i
CCCOC(=O)c1c(-c2ccc(C)cc2C)csc1NC(=O)C1C2CCC(O2)C1C(=O)O (stereo not given),i,i,i,i,i
CC(C)(C)NC(=O)C(c1ccc(O)cc1)N(Cc1ccco1)C(=O)CCC(=O)Nc1ccccn1 (stereo not given),i,i,i,i,i
COc1ccc(CNC2CCCC2)c(OC)c1OC,i,i,i,i,i
COc1ccc(CN2CCN(c3nc4ccccc4s3)CC2)cc1,i,i,i,23*,i
CCCNC(=O)c1c(O)c2cccc3c2n(c1=O)CCC3,i,i,i,i,i
COc1ccccc1N(C(=O)c1snc(C(N)=O)c1N)C(C(=O)NC1CCCC1)c1ccc2ncccc2c1 (stereo not given),i,i,-6*,i,i
CC1(c2ccc(OC(F)F)cc2)NC(=O)N(CC(=O)Nc2ccccc2)C1=O (stereo not given),68*,i,i,i,i
Cc1cc(NC(=O)c2cccnc2)ccc1Br,i,i,i,i,i
COc1ccc(N2CCN(C3CCCCC3NS(=O)(=O)c3ccc(Cl)cc3)CC2)cc1 (stereo not given),i,i,i,15*,i
CSc1nsc(NC(=O)Cc2ccccc2)n1,i,i,-6*,i,i
COCC1CCN(Cc2cn(-c3ccccc3F)nc2-c2cc(C)sc2C)CC1,96*,i,i,i,i
